The structures appear in SMILES notation. Calls of active or inactive are those of the source. No cut-off for these calls is given here. A value given as a limit tells only on which side of the number the result lay.

The nature of data set [1]: Cytotoxicity in human HepG2.2.15 cells assessed as reduction in cell viability incubated for 8 days by MTT assay. It counts as cell-based, HepG2 2.2.15. In short, it runs like this: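 This was run in the same 8-day HepG2.2.15 cultures. After the medium was removed, MTT was added (final 2.5 mg/mL) for 1 h at 37 °C. Cells were lysed in 10% SDS/50% DMF, pH 7.2, and OD was read at 570 nm to give % cell death. CC50 was averaged with SD from at least two independent determinations.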

In data set [2] the test system is Hepatitis B virus. The experiment in a line: Antiviral activity against HBV infected in human HepG2.2.15 cells assessed as reduction in cytoplasmic HBV-DNA replication incubated for 8 days by real-time PCR analysis. Type of data set: functional, organism-based.
Data set [3] has as its system mouse (Mus musculus). The experiment in a line: Tmax in mouse at 2 mg/kg, iv dosed as single administration. Conditions: in vivo.
Data set [4] relates to mouse (Mus musculus). The data set can be described thus: AUC (0 to infinity) in mouse at 2 mg/kg, iv dosed as single administration. Particulars: in vivo.
Data set [5] relates to mouse (Mus musculus). The data set can be described thus: AUC (0 to infinity) in mouse at 20 mg/kg, po dosed as single administration. Particulars: in vivo.
Data set [6] concerns mouse (Mus musculus). The experiment in a line: Observed volume of distribution at steady state in mouse at 2 mg/kg, iv dosed as single administration. Conditions: in vivo, read-out: Vdss.
Data set [7] deals with Hepatitis B virus. The data set can be described thus: Antiviral activity against HBV infected in human HepG2.2.15 cells assessed as reduction in capsid associated DNAs at 0.1 uM by agarose gel electrophoresis method. It counts as functional, organism-based. Conditions: HepG2 2.2.15. In short, it runs like this:
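HepG2.2.15 cells treated at indicated concentrations for 8 days. Intracellular capsids resolved on 1.8% native agarose gel; capsid mobility compared with untreated cells, and capsid-associated HBV DNA detected in situ.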

The test system of data set [8] is Hepatitis B virus. The data set can be described thus: Antiviral activity against HBV infected in human HepG2.2.15 cells assessed as reduction in capsid formation. Type of data set: functional, organism-based. Conditions: HepG2 2.2.15.
Data set [9] relates to Hepatitis B virus. The experiment in a line: Antiviral activity against HBV infected in human HepG2.2.15 cells assessed as reduction in cytoplasmic HBV-DNA replication at cytotoxic CC50 level incubated for 8 days by real-time PCR analysis. Type of data set: functional, organism-based. Particulars: HepG2 2.2.15.

As usually defined, the CC50 is the concentration that lowers cell viability or growth by half. The term IC50 denotes the concentration that gives 50% inhibition. By IC90 is commonly meant the point of the concentration-response curve where the effect stands at 90%. As for `CN(C)CCNc1nc(F)c(-c2nn(Cc3ccc(C#N)cc3)c(=O)c3ccccc23)cc1Cl`, in [1], the CC50 at 192 h was 9.76 µM. Moreover, in the data set on Hepatitis B virus [2] (HepG2 2.2.15, 192 h), the IC50 was determined as 0.26 µM and the IC90 stood at 0.87 µM.
Usually Tmax stands for the time from dosing to the highest level. A word on the AUC: it is the area under the concentration-time curve, a measure of exposure. High values mean high exposure, low ones low exposure. The term AUC(0-inf) denotes total exposure, with the tail of the curve extrapolated. Read a high AUC(0-inf) as more exposure. Regarding `N#Cc1ccc(Cn2nc(-c3cc(Cl)c(NCCO)nc3F)c3ccccc3c2=O)cc1`, in data set [1], the CC50 at 192 h is 32.1 µM. Besides, in the data set on Hepatitis B virus [2] (HepG2 2.2.15, 192 h), the IC50 is 0.028 µM and the IC90 came out at 0.23 µM. Further, the time of peak concentration (Tmax) in the data set on mouse (Mus musculus) [3] was determined as 15 min. The compound also returned an AUC in the data set with mouse (Mus musculus) [4] of 735 ng·h/mL. In the data set on mouse (Mus musculus) [5], this compound had an AUC(0-inf) of 171 ng·h/mL. In addition, the Vd with mouse (Mus musculus) [6] was 5.44 L/kg.
With `CN(C)c1ccc(-c2nn(Cc3ccc(C#N)cc3)c(=O)c3ccccc23)c(F)n1`, in [1], the CC50 at 192 h turned out to be 79.2 µM. Besides, in the data set with Hepatitis B virus [2] (HepG2 2.2.15, 192 h), the IC50 was 0.53 µM and the IC90 is greater than 10 µM.
Turning to `C=C1[C@H](CO)[C@@H](O)C[C@@H]1n1cnc2c(=O)[nH]c(N)nc21`, in the data set on Hepatitis B virus [7], the result was Active. The outcome in the data set on Hepatitis B virus [8] was inactive.
On to `COC(=O)CCNc1nc(F)c(-c2nn(Cc3ccc(C#N)cc3)c(=O)c3ccccc23)cc1Cl`, for which, in data set [1], the CC50 at 192 h was greater than 100 µM. In the data set on Hepatitis B virus [2] (HepG2 2.2.15, 192 h), the IC50 is 0.21 µM and the IC90 amounted to 1.14 µM.
The matching figures for `CCOc1ccc(-c2nn(Cc3ccc(C#N)cc3)c(=O)c3ccccc23)c(F)n1`: greater than 100 µM, 2.11 µM and greater than 10 µM.
Taken in the same sequence, the figures for `N#Cc1ccc(Cn2nc(-c3ccc(N)nc3F)c3ccccc3c2=O)cc1` were greater than 100 µM, 0.8 µM and greater than 10 µM.
The matching figures for `Cc1ccc(-c2nn(Cc3ccc(C#N)cc3)c(=O)c3ccccc23)c(F)n1`: greater than 100 µM, 0.82 µM and greater than 10 µM.
Consider `Cc1nc(-c2ccc(F)nc2F)cn(Cc2ccc(Cl)cc2)c1=O`, for which the CC50 at 192 h in data set [1] is greater than 100 µM. Moreover, the outcome in the data set with Hepatitis B virus [9] was inactive.
Take `CC(=O)Nc1ccc(-c2nn(Cc3ccc(C#N)cc3)c(=O)c3ccccc23)c(F)n1`: the CC50 at 192 h in data set [1] is greater than 100 µM. Further, the IC90 result with Hepatitis B virus [2] (HepG2 2.2.15) is “inactive”. Further, the outcome in the data set with Hepatitis B virus [9] was inactive.
In the case of `O=C(O)c1cc(-c2ccc(F)nc2F)nn(Cc2ccc(Cl)cc2)c1=O`, the CC50 at 192 h in data set [1] is greater than 100 µM. Further, in the data set with Hepatitis B virus [9], the outcome was inactive.
With `CC(C)c1cc(-c2ccc(F)nc2F)nn(Cc2ccc(Cl)cc2)c1=O`, the CC50 at 192 h in data set [1] amounted to 56.7 µM. Also, the IC50 in the data set with Hepatitis B virus [2] (HepG2 2.2.15, 192 h) was determined as 11.3 µM.
Take `O=c1c(CO)cc(-c2ccc(F)nc2F)nn1Cc1ccc(Cl)cc1`: the CC50 at 192 h in [1] was greater than 100 µM. In the data set with Hepatitis B virus [2] (HepG2 2.2.15, 192 h), the IC50 worked out at 0.17 µM.
For `N#Cc1ccc(Cn2nc(-c3cc(Cl)c(NC[C@@H](O)CO)nc3F)c3ccccc3c2=O)cc1`, the half-maximal cytotoxic concentration (CC50) at 192 h in data set [1] is greater than 100 µM. In the data set on Hepatitis B virus [2] (HepG2 2.2.15, 192 h), the IC50 is 0.008 µM and the IC90 is 0.24 µM.
In the case of `O=c1c2c(c(-c3ccc(F)nc3F)nn1Cc1ccc(Cl)cc1)CCCC2`, the CC50 at 192 h in data set [1] came out at 31 µM. For the same compound, the 50% inhibitory concentration (IC50) in the data set on Hepatitis B virus [2] (HepG2 2.2.15, 192 h) came out at 1.45 µM.
